The source of these data is PubChem BioAssay AID602403 (The Scripps Research Institute Molecular Screening Center, 2012).

The target of the assay is Diacylglycerol lipase-alpha (Mus musculus) (UniProt Q6WQJ1). Nature of the assay: mouse DAGLa inhibition, late-stage follow-up, selectivity assay for DAGLb inhibitor project, biochemical, gel-based competitive ABPP, recombinant, fluorescence (AID 602403). The settings on record: HEK293T membrane mouse DAGLa, at 0.4 µM, active compounds read high. The essentials: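 Material: membrane proteome of 293T HEK cells transiently overexpressing mouse DAGLa; Also added: HT-01 probe, 1 µM; Read-out: percent inhibition from band integrated optical density versus DMSO control; Benchmarks: high control DMSO without compound, low control blank-gel background; Measured by: in-gel fluorescence after SDS-PAGE; Schedule: 30 min compound plus 30 min probe, 37 °C.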
Diacylglycerol lipase-alpha (Mus musculus), sequence (Q6WQJ1 whole entry, looked up): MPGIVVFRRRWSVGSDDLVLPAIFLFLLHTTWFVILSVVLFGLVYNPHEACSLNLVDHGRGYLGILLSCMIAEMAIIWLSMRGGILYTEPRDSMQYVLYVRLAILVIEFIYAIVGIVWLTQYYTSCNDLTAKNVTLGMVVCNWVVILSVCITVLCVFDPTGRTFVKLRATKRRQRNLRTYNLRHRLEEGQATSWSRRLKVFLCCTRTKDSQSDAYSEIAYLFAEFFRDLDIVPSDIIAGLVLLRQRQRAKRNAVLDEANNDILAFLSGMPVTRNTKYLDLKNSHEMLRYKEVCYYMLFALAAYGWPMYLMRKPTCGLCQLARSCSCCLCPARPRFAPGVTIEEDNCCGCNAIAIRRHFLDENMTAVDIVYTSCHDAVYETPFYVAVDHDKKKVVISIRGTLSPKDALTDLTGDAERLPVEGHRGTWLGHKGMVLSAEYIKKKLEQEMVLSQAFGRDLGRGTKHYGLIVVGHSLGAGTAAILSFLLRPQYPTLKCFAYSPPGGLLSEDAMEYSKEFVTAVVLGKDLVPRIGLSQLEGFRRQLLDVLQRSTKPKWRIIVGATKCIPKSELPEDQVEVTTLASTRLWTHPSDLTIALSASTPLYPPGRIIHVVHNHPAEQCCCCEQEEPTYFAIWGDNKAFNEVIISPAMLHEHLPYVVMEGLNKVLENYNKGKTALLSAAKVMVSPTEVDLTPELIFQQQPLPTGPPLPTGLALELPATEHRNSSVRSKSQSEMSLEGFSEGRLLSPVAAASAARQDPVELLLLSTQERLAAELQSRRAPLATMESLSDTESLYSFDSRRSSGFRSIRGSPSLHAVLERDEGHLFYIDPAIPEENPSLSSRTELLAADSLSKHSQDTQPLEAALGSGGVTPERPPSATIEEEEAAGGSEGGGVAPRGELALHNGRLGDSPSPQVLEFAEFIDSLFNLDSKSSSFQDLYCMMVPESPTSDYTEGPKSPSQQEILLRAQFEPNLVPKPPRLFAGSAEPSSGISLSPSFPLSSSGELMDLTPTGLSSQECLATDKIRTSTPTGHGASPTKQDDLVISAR

A number with no mark means an inactive call. Active and inactive are the calls of the source.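 The calls were made as follows: active = inhibition of the enzyme-probe labelling of at least 50% at one fixed dose; inactive = inhibition below 50%.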

For the molecule `O=C(N1CCCCC1Cc1ccccc1)n1cc(-c2ccc(OC(F)(F)F)cc2)nn1` (stereo not drawn), the inhibition is 50% (active).

For `COc1ccc(-c2ccc(-c3cn(C(=O)N4CCCCC4c4ccccc4)nn3)cc2)cc1` (stereo not drawn), the inhibition is 0%.

`COc1ccccc1-c1ccc(-c2cn(C(=O)N3CCCCC3Cc3ccccc3)nn2)cc1` (stereo not drawn): the inhibition is 40%.

Usually inhibition stands for the percentage by which the read-out fell short of the control.
